# From ChEMBL document CHEMBL1134785, “Synthesis and biological evaluation of prostaglandin-F alkylphosphinic acid derivatives as bone anabolic agents for the treatment of osteoporosis” (J Med Chem, 2001)
# Legend:
# Rattus norvegicus [1] = assay: Endosteal eroded surface(%) measured Histomorphometrically after a dose of 10 ug/kg in tibial diaphysis; type: functional
# Method in brief: (§1)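 Tibial histomorphometry in 6-month-old rats, OVX 60 days before treatment, then daily injection for 60 days. Vehicle was acetate-buffered saline with methylcellulose and polyoxyethylenesorbitan monooleate. Rats received xylenol orange 90 mg/kg before treatment and calcein 10 mg/kg at 14 and 4 days pre-sacrifice. Rats were killed by cardiac puncture under ketamine/xylazine. Groups were compared with vehicle by ANOVA plus LSD test.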
# Rattus norvegicus [2] = assay: Mineral apposition rate ([…])bone measured Histomorphometrically after a dose of 100 ug/kg in proximal tibial metaphysis; type: functional
# Method in brief: (§2)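 Ovariectomized six-month-old rats, 6-8 per group, were dosed subcutaneously once daily at 0.01–3.0 mg/kg for 60 days, starting 60 days after surgery. Vehicle was acetate-buffered saline, methylcellulose and polyoxyethylenesorbitan monooleate. Labels were xylenol orange 90 mg/kg pretreatment and calcein 10 mg/kg at 14 and 4 days before necropsy. Histomorphometry covered the proximal tibial metaphysis, 1–4 mm distal to the growth plate–metaphyseal junction. ANOVA/LSD versus vehicle.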
# Rattus norvegicus [3] = assay: Bone Volume /Tissue Volume (%)measured using micro Computed Tomography(CT) after a dose of 100 ug/kg in Vertebral Bone; type: functional; conditions: at 100 µg/kg
# Rattus norvegicus [4] = assay: Directly measured thickness(um) using micro Computed Tomography(CT) after a dose of 30 ug/kg in Vertebral Bone; type: functional
# Method in brief: (§3)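 Micro-CT of the fifth lumbar vertebra, measuring cancellous bone volume and architecture. Rats were 6 months old, OVX 60 days before treatment, then dosed daily for 60 days. Test-agent doses were 10–3000 µg/kg, given as a once-daily subcutaneous injection; 6 mg/kg/day was given to the positive-control group. Groups were compared with vehicle by ANOVA plus LSD test.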
# Rattus norvegicus [5] = assay: Marrow area (mm) measured Histomorphometrically after a dose of 3000 ug/kg in tibial diaphysis; type: functional
# Method in brief: (§4)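 Six-month-old rats, bilaterally ovariectomized, 6-8 per group, on natural chow. After 60 days they received once-daily subcutaneous dosing for 60 days at 0.01–3.0 mg/kg. Vehicle was acetate-buffered saline with methylcellulose and polyoxyethylenesorbitan monooleate. Labels were xylenol orange 90 mg/kg before treatment and calcein 10 mg/kg 14 and 4 days before sacrifice. Tibial histomorphometry was read under fluorescent light, with ANOVA/LSD versus vehicle.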
# Rattus norvegicus [6] = assay: Bone Volume /Tissue Volume (%)measured using micro Computed Tomography(CT) after a dose of 3000 ug/kg in Vertebral Bone; type: functional; conditions: at 3000 µg/kg
# Rattus norvegicus [7] = assay: Bone Volume /Tissue Volume (%)measured using micro Computed Tomography(CT) after a dose of 10 ug/kg in Vertebral Bone; type: functional; conditions: at 10 µg/kg
# Rattus norvegicus [8] = assay: Directly measured thickness(um) using micro Computed Tomography(CT) after a dose of 1000 ug/kg in Vertebral Bone; type: functional; method in brief: as §3
# Rattus norvegicus [9] = assay: Bone Volume /Tissue Volume (%)measured using micro Computed Tomography(CT) after a dose of 1000 ug/kg in Vertebral Bone; type: functional; conditions: at 1000 µg/kg
# Rattus norvegicus [10] = assay: Trabecular no (mm)measured Histomorphometrically after a dose of 3000 ug/kg in proximal tibial metaphysis; type: functional, Trabecula
# Method in brief: (§5)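 Six-month-old rats were ovariectomized, and 60 days later daily subcutaneous dosing began for 60 days, with vehicle of acetate-buffered saline, methylcellulose and polysorbate. Xylenol orange (90 mg/kg) labelled bone pre-treatment and calcein (10 mg/kg) 14 and 4 days pre-sacrifice. Histomorphometry covered the proximal tibial metaphysis 1-4 mm distal to the growth plate-metaphyseal junction. Groups were 6-8 rats, compared by ANOVA/LSD vs vehicle.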
# Rattus norvegicus [11] = assay: Trabecular thickness […] measured Histomorphometrically after a dose of 30 ug/kg in proximal tibial metaphysis; type: functional, Trabecula; method in brief: as §5
# Rattus norvegicus [12] = assay: Bone Volume /Tissue Volume (%)measured Histomorphometrically after a dose of 10 ug/kg in proximal tibial metaphysis; type: functional; conditions: at 10 µg/kg
# Rattus norvegicus [13] = assay: Mineral apposition rate ([…])bone measured Histomorphometrically after a dose of 10 ug/kg in proximal tibial metaphysis; type: functional; method in brief: as §2
# Rattus norvegicus [14] = assay: Derived trabecular no (mm-1)measured using micro Computed Tomography(CT) after a dose of 1000 ug/kg in Vertebral Bone; type: functional, Trabecula; method in brief: as §3
# Rattus norvegicus [15] = assay: Directly measured thickness(um) using micro Computed Tomography(CT) after a dose of 3000 ug/kg in Vertebral Bone; type: functional; method in brief: as §3
# Rattus norvegicus [16] = assay: Bone Volume /Tissue Volume (%)measured using micro Computed Tomography(CT) after a dose of 300 ug/kg in Vertebral Bone; type: functional; conditions: at 300 µg/kg
# [17] = target: T1, Prostaglandin E2 receptor EP1 subtype (Homo sapiens, UniProt P34995); assay: In vitro binding at EP1 human prostaglandin receptor using [3H]PGE-2 as radioligand
# T1 sequence (P34995 whole entry): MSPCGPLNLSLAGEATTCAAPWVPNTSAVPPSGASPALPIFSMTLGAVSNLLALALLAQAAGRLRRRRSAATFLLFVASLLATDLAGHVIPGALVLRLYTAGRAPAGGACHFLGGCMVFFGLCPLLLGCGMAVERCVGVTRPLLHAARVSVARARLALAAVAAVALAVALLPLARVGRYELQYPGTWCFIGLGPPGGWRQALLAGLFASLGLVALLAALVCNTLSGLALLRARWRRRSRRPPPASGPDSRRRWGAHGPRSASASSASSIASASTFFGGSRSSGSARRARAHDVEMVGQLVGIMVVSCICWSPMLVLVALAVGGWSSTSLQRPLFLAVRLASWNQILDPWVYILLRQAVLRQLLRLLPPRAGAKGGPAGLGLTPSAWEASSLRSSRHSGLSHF
# Method in brief: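 hEP1 transiently expressed in COS-7 cells by the hFP transfection and membrane protocol, with membranes in TME buffer pH 6.0. Competition binding used 5 nM [3H]PGE2, 1 h at 23 °C, filtration and scintillation counting.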
# Rattus norvegicus [18] = assay: Marrow area (mm) measured Histomorphometrically after a dose of 1000 ug/kg in tibial diaphysis; type: functional; method in brief: as §4
# [19] = target: Prostaglandin E2 receptor EP4 subtype (Homo sapiens, UniProt P35408); assay: In vitro binding at EP4 human prostaglandin receptor using [3H]PGE-2 as radioligand
# Sequence of Prostaglandin E2 receptor EP4 subtype (P35408 whole entry): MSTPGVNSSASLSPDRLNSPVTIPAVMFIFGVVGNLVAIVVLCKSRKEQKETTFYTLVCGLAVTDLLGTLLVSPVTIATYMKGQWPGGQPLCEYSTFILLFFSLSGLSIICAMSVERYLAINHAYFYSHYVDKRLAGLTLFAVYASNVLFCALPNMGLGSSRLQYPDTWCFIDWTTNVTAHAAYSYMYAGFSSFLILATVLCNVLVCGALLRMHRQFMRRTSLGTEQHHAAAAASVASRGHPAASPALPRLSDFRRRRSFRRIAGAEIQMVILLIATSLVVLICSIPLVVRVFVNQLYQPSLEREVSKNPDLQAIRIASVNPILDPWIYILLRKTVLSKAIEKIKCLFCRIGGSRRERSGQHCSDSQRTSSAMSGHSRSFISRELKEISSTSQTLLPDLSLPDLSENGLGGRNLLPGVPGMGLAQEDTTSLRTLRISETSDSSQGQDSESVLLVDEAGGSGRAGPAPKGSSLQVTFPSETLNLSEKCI
# Method in brief: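 Receptors stably expressed in CHO cells, collected 4-5 days after seeding. Membranes made by lysis (Tris, EDTA, protease inhibitors) and 100000g pellet, then resuspended at 1 mg protein/mL in TME. Radioligands at 5 nM: [3H]PGE2 for EP2/EP3/EP4, [3H]Iloprost for IP, [3H]SQ-29548 for TP. Competition binding with filtration and counting.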
# Rattus norvegicus [20] = assay: Derived trabecular thickness (um) measured using micro Computed Tomography(CT) after a dose of 100 ug/kg in Vertebral Bone; type: functional, Trabecula; method in brief: as §3
# Rattus norvegicus [21] = assay: Mineral apposition rate ([…])bone measured Histomorphometrically after a dose of 300 ug/kg in proximal tibial metaphysis; type: functional; method in brief: as §2
# Rattus norvegicus [22] = assay: Endosteal mineralizing surface Histomorphometrically after a dose of 100 ug/kg in tibial diaphysis; type: functional; method in brief: as §4
# Rattus norvegicus [23] = assay: Trabecular thickness […] measured Histomorphometrically after a dose of 10 ug/kg in proximal tibial metaphysis; type: functional, Trabecula; method in brief: as §5
# Rattus norvegicus [24] = assay: Bone formation rate/bone volume (%/year)bone measured Histomorphometrically after a dose of 30 ug/kg in proximal tibial metaphysis; type: functional; conditions: at 30 µg/kg
# Rattus norvegicus [25] = assay: Endosteal eroded surface(%) measured Histomorphometrically after a dose of 100 ug/kg in tibial diaphysis; type: functional; method in brief: as §1
smiles,measurement,setting,value
CP(=O)(O)CCC/C=C\C[C@@H]1[C@@H](/C=C/[C@@H](O)COc2ccccc2)[C@H](O)C[C@@H]1O,Endosteal eroded surface,Rattus norvegicus [1],11.83%
same,Mineral apposition rate,Rattus norvegicus [2],0.87 µm/day
same,Activity,Rattus norvegicus [3],38.04%
same,Directly measured thickness,Rattus norvegicus [4],126 µm
same,Marrow area,Rattus norvegicus [5],0.74 mm
same,Activity,Rattus norvegicus [6],39.48%
same,Activity,Rattus norvegicus [7],31.04%
same,Directly measured thickness,Rattus norvegicus [8],128 µm
same,Activity,Rattus norvegicus [9],36.98%
same,Trabecular no.,Rattus norvegicus [10],1.51 1/mm
same,Trabecular thickness,Rattus norvegicus [11],41.2 µm
same,Activity,Rattus norvegicus [12],2.23%
same,Mineral apposition rate,Rattus norvegicus [13],0.99 µm/day
same,Derived trabecular number,Rattus norvegicus [14],4.59 mm-1
same,Directly measured thickness,Rattus norvegicus [15],134 µm
same,Activity,Rattus norvegicus [16],38.61%
same,IC50,[17],> 10 µM
same,Marrow area,Rattus norvegicus [18],0.86 mm²
same,IC50,[19],> 10 µM
same,Derived trabecular thickness,Rattus norvegicus [20],78.7 µm
same,Mineral apposition rate,Rattus norvegicus [21],0.98 µm/day
same,Endosteal mineralizing surface,Rattus norvegicus [22],22.28%
same,Trabecular thickness,Rattus norvegicus [23],35.7 µm
same,Activity,Rattus norvegicus [24],495.65%
same,Endosteal eroded surface,Rattus norvegicus [25],2.3%
